Source: ChEMBL document CHEMBL1155225, “Investigation of functionally liver selective glucokinase activators for the treatment of type 2 diabetes” (J Med Chem, 2009)
Converted amounts (≈) assume the structure as drawn. The source made the active and inactive calls. No cut-off for these calls is given here.

Key:
[1] = target: T1, Hexokinase-4 (Homo sapiens) (UniProt P35557); test: Activation of His-tagged human recombinant liver glucokinase expressed in Escherichia coli BL21 (DE3) assessed as drug level required for half-maximal activation; assay type: single protein
T1 sequence (whole entry): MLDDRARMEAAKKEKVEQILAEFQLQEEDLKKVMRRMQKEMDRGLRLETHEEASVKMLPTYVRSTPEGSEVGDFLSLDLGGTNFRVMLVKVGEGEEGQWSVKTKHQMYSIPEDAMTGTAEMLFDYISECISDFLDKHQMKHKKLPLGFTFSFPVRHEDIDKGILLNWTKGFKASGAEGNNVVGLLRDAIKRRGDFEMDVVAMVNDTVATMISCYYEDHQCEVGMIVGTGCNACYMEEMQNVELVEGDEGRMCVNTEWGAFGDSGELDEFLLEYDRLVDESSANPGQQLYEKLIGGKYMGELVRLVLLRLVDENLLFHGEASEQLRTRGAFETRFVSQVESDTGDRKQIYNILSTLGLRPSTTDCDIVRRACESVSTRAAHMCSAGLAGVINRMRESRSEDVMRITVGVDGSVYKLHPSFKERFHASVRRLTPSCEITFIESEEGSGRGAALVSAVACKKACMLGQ
Summary of the method: (§1)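 Recombinant human liver GK (aa 17-466), His-tagged, expressed in E. coli BL21 Star (DE3), nickel affinity purified, tag cleaved (GPGSM left), then anion exchange and gel filtration to >95%.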

[2] = Permeability at 5 to 10 uM at pH 4, 6.8 and 8 by PAMPA; settings: pH 4, 6.8, 8, 10 µM
[3] = system: Mus musculus; test: Reduction in glucose excursion in C57BL/6 mouse at 50 mg/kg, po in microemulsion administered 30 mins before glucose challenge measured at 4 hrs postdose by oral glucose tolerance test; assay type: functional, organism-based; set-up: dose 50 mg/kg; settings: C57BL6
Summary of the method: (§2)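 C57BL6 mice grouped by matched 0-h plasma glucose; compound given by oral gavage (5 mL/kg) at 50 mg/kg (or 72 mg/kg) in microemulsion (Cremophor RH40, corn oil-monodiglyceride, propylene glycol, ethanol; diluted 2:3 with water) or in water; oral glucose 1 g/kg 30 min later. Blood sampled at 0.5, 1, 2 and 4 h post-dosing for glucose (meter) and insulin; % reduction from control.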

[4] = Metabolic stability in human liver microsomes assessed as half life; assay type: ADME, Microsome
Summary of the method: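 Compound incubated at 1 μM with human liver microsomes plus selected cofactors (NADPH, UDPGA); clearance followed at 4 time points as % test compound remaining, giving half-life.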

[5] = target: T2, Hexokinase-4 (Rattus norvegicus) (UniProt P17712); test: Activation of glucokinase-mediated of glucose phosphorylation in Sprague-Dawley rat hepatocytes assessed as release of [3H]H2O from [2-3H]glucose at 30 uM after 3 hrs; assay type: cell-based; settings: Hepatocyte
T2 sequence (whole entry): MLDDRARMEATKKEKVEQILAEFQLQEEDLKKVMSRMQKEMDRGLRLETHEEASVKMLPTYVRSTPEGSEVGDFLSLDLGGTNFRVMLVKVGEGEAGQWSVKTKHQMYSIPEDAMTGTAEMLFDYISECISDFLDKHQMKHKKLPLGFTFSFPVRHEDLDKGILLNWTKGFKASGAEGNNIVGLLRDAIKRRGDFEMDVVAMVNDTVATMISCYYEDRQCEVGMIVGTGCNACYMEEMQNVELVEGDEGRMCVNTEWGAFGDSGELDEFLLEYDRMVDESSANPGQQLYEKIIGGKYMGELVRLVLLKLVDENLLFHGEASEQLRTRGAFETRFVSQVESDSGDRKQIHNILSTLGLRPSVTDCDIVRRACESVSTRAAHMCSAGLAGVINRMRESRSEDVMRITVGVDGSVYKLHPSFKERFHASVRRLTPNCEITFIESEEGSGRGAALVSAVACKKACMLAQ
Summary of the method: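 Hepatocytes from overnight-fasted male Sprague-Dawley rats by collagenase perfusion, cultured 16-20 h at 37 °C, 5% CO2 in serum-free DMEM with 5 mM glucose plus dexamethasone. Preincubated 3 h at 37 °C in serum-free DMEM, 5 mM glucose, with DMSO or 30 μM compound, then 30 min with [2-3H]glucose. Medium collected into 0.1 M HCl; detritiated glucose (nmol/h per 10^6 cells) as % increase over vehicle; quadruplicate, mean ± SEM, Student's t test.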

[6] = system: Mus musculus; test: Reduction in glucose excursion in C57BL/6 mouse at 72 mg/kg, po in microemulsion administered 30 mins before glucose challenge measured up to 6 hrs postdose by oral glucose tolerance test; assay type: functional, organism-based; set-up: dose 72 mg/kg; settings: C57BL6
[7] = system: Mus musculus; test: Increase in basal insulin release from beta cells in po dosed C57BL/6 mouse; assay type: functional, organism-based; settings: C57BL6
[8] = system: Mus musculus; test: Increase in insulin release from beta cells in po dosed C57BL/6 mouse after glucose challenge; assay type: functional, organism-based; settings: C57BL6
[9] = Aqueous solubility by HPLC analysis; assay type: physicochemical; settings: buffer
[10] = target: T1, Hexokinase-4 (Homo sapiens); test: Activation of His-tagged human recombinant liver glucokinase expressed in Escherichia coli BL21 (DE3) assessed as drug level required for half-maximal activation for sigmoid activation curve; summary of the method: as §1
[11] = Intrinsic solubility in neutral pH by HPLC analysis; assay type: physicochemical
[12] = Aqueous solubility in water by HPLC analysis; assay type: physicochemical
[13] = system: Mus musculus; test: Reduction in glucose excursion in C57BL/6 mouse at 50 mg/kg, po in microemulsion administered 30 mins before glucose challenge measured at 0.5 hrs postdose by oral glucose tolerance test; assay type: functional, C57BL6; set-up: scale not given: the % may be the effect or the level left; summary of the method: as §2
[14] = system: Mus musculus; test: Reduction in glucose excursion in C57BL/6 mouse at 50 mg/kg, po in water administered 30 mins before glucose challenge measured at 1 hr postdose by oral glucose tolerance test; assay type: functional, C57BL6; set-up: scale not given: the % may be the effect or the level left; summary of the method: as §2
[15] = system: Mus musculus; test: Reduction in glucose excursion in C57BL/6 mouse at 50 mg/kg, po in water administered 30 mins before glucose challenge measured at 2 hrs postdose by oral glucose tolerance test; assay type: functional, C57BL6; set-up: scale not given: the % may be the effect or the level left; summary of the method: as §2

Row | Structure (SMILES) | Activity [1] | logPm [2] | half-life [4] | Activity [5] | other results
1 | CCCN(CCC)S(=O)(=O)c1ccc(C(CC2CCCC2)C(=O)Nc2nc3ccc(OC)nc3s2)cc1 (stereo not drawn) | 35 nM | – | – | – | –
2 | COc1ccc2nc(NC(=O)C(CC3CCCC3)c3ccc(S(=O)(=O)N(C(C)C)C(C)C)cc3)sc2n1 (stereo not drawn) | 73 nM | – | – | – | –
3 | COc1ccc2nc(NC(=O)C(CC3CCCC3)c3ccc(S(=O)(=O)Nc4ccccc4)cc3)sc2n1 (stereo not drawn) | 583 nM | -3.8 | – | – | –
4 | COc1ccc2nc(NC(=O)C(CC3CCCC3)c3ccc(S(=O)(=O)N(C)Cc4ccccc4)cc3)sc2n1 (stereo not drawn) | 263 nM | -5.4 | 26.2 min | – | Activity [3]: inactive
5 | COc1ccc2nc(NC(=O)C(CC3CCCC3)c3ccc(S(=O)(=O)N(C)C)cc3)sc2n1 (stereo not drawn) | 295 nM | -3.3 | 17.8 min | 221% | –
6 | COc1ccc2nc(NC(=O)C(CC3CCCC3)c3ccc(S(=O)(=O)NCc4ccco4)cc3)sc2n1 (stereo not drawn) | 892 nM | -4.9 | 290 min | 14% | Activity [3]: inactive
7 | CCCCN(CCCC)S(=O)(=O)c1ccc(C(CC2CCCC2)C(=O)Nc2nc3ccc(OC)nc3s2)cc1 (stereo not drawn) | 181 nM | – | – | – | –
8 | COc1ccc2nc(NC(=O)C(CC3CCCC3)c3ccc(S(=O)(=O)N4CCCCC4)cc3)sc2n1 (stereo not drawn) | 66 nM | -5.2 | 6.2 min | 230% | –
9 | COc1ccc2nc(NC(=O)C(CC3CCCC3)c3ccc(S(=O)(=O)N4CCN(C)CC4)cc3)sc2n1 (stereo not drawn) | 39 nM | -3.9 | 9.1 min | 498% | Activity [6]: Active; Activity [7]: inactive; Activity [8]: inactive; solubility [9]: 0.05 mg/mL (≈ 92 µM); Activity [10]: 11 mM
10 | COc1ccc2nc(NC(=O)C(CC3CCCC3)c3ccc(S(=O)(=O)Nc4cccnc4)cc3)sc2n1 (stereo not drawn) | 323 nM | – | – | 219% | –
11 | COc1ccc2nc(NC(=O)C(CC3CCCC3)c3ccc(S(=O)(=O)N4CCOCC4)cc3)sc2n1 (stereo not drawn) | 153 nM | – | – | 281% | –
12 | COc1ccc2nc(NC(=O)C(CC3CCCC3)c3ccc(S(=O)(=O)NCc4ccccc4)cc3)sc2n1 (stereo not drawn) | 726 nM | – | – | 32% | –
13 | COc1ccc2nc(NC(=O)C(CC3CCCC3)c3ccc(S(=O)(=O)NCCC(=O)O)cc3)sc2n1 (stereo not drawn) | 2810 nM | -4.3 | 22.6 min | – | solubility [11]: > 0.57 mg/mL; Activity [3]: inactive
14 | CCC(=O)[N-]S(=O)(=O)c1ccc(C(CC2CCCC2)C(=O)Nc2nc3ccc(OC)nc3s2)cc1.[Na+] (stereo not drawn) | – | – | – | – | solubility [12]: 0.011 mg/mL
15 | O=C(Nc1nc2cccnc2s1)c1ccccc1 | 489 nM | – | – | 411% | –
16 | COc1ccc2nc(NC(=O)C(CC3CCCC3)c3ccc(S(=O)(=O)NC4CCOCC4)cc3)sc2n1 (stereo not drawn) | 305 nM | -4.5 | 13.1 min | – | –
17 | CCC(=O)NS(=O)(=O)c1ccc(C(CC2CCCC2)C(=O)Nc2nc3ccc(OC)nc3s2)cc1 (stereo not drawn) | – | -4.1 | 4.8 min | – | –

Row | Structure (SMILES) | Activity [1] | logPm [2] | half-life [4] | Activity [5] | other results
18 | COc1ccc2nc(NC(=O)C(CC3CCCC3)c3ccc(S(N)(=O)=O)cc3)sc2n1 (stereo not drawn) | 897 nM | -4.4 | 23.1 min | – | Activity [13]: 22%; solubility [9]: < 0.002 mg/mL
19 | COc1ccc2nc(NC(=O)C(CC3CCCC3)c3ccc(S(=O)(=O)N(C)CCO)cc3)sc2n1 (stereo not drawn) | 147 nM | -4.4 | 10 min | – | –
20 | COc1ccc2nc(NC(=O)C(CC3CCCC3)c3ccc(S(=O)(=O)NCc4ccncc4)cc3)sc2n1 (stereo not drawn) | 207 nM | -4.3 | < 1.5 min | – | solubility [9]: 0.01 mg/mL (≈ 18.1 µM)
21 | COc1ccc2nc(NC(=O)C(CC3CCCC3)c3ccc(S(=O)(=O)NC4CCCCC4)cc3)sc2n1 (stereo not drawn) | 302 nM | -7 | 4.8 min | 78% | –
22 | COc1ccc2nc(NC(=O)C(CC3CCCC3)c3ccc(S(=O)(=O)NC4CC4)cc3)sc2n1 (stereo not drawn) | 266 nM | -5.2 | 19.5 min | – | –
23 | COc1ccc2nc(NC(=O)C(CC3CCCC3)c3ccc(S(=O)(=O)N(C)Cc4nccn4C)cc3)sc2n1 (stereo not drawn) | 66 nM | -4.1 | < 1.5 min | – | –
24 | COc1ccc2nc(NC(=O)C(CC3CCCC3)c3ccc(S(=O)(=O)NCc4ccccn4)cc3)sc2n1 (stereo not drawn) | 180 nM | – | – | – | solubility [9]: 0.01 mg/mL (≈ 18.1 µM)
25 | CCCC(=O)[N-]S(=O)(=O)c1ccc(C(CC2CCCC2)C(=O)Nc2nc3ccc(OC)nc3s2)cc1.[Na+] (stereo not drawn) | – | – | – | – | solubility [12]: 0.026 mg/mL
26 | COCCNS(=O)(=O)c1ccc(C(CC2CCCC2)C(=O)Nc2nc3ccc(OC)nc3s2)cc1 (stereo not drawn) | 61 nM | -5 | 15.7 min | 85% | Activity [3]: inactive
27 | CCCC(=O)NS(=O)(=O)c1ccc(C(CC2CCCC2)C(=O)Nc2nc3ccc(OC)nc3s2)cc1 (stereo not drawn) [listing 1 of 2 here] | – | -4.4 | 2.2 min | – | –
28 | COc1ccc2nc(NC(=O)C(CC3CCCC3)c3ccc(S(=O)(=O)NCc4cccs4)cc3)sc2n1 (stereo not drawn) | 1450 nM | -5.1 | 25.3 min | – | –
29 | COc1ccc2nc(NC(=O)C(CC3CCCC3)c3ccc(S(=O)(=O)NCc4cccnc4)cc3)sc2n1 (stereo not drawn) | 377 nM | -4.6 | < 1.5 min | 281% | Activity [3]: inactive
30 | CCN(CC)S(=O)(=O)c1ccc(C(CC2CCCC2)C(=O)Nc2nc3ccc(OC)nc3s2)cc1 (stereo not drawn) | 42 nM | -5.9 | 5.8 min | 345% | –
31 | CCCC(=O)NS(=O)(=O)c1ccc(C(CC2CCCC2)C(=O)Nc2nc3ccc(OC)nc3s2)cc1 (stereo not drawn) [listing 2 of 2 here] | – | – | – | – | Activity [3]: inactive
32 | COc1ccc2nc(NC(=O)C(CC3CCCC3)c3ccc(S(=O)(=O)NCC(=O)O)cc3)sc2n1 (stereo not drawn) | 1860 nM | -4.4 | 27.2 min | – | solubility [11]: > 0.57 mg/mL; Activity [14]: 26%; Activity [15]: 20%
33 | COc1ccc2nc(NC(=O)C(CC3CCCC3)c3ccc(S(=O)(=O)NCCN(C)C)cc3)sc2n1 (stereo not drawn) | 117 nM | -4.8 | 9 min | – | –
34 | COc1ccc2nc(NC(=O)C(CC3CCCC3)c3ccc(S(=O)(=O)N(C)Cc4ccco4)cc3)sc2n1 (stereo not drawn) | 109 nM | -5.1 | 5.1 min | 67% | –
